One block for each molecule: values may come before it.
Columns and labels:
LS1034 cells = experiment: Tepoxalin drug synergy/antagonism assay, LS1034; assay type: cell-based, human; settings: LS1034, 5 days, tepoxalin doses above ~5 μM
[1] = test system: LS1034 and REC1 cell lines; experiment: Drug synergy/antagonism assays, LS1034 and REC1; assay type: cell-based, human
Outline: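 LS1034 or REC1 cells received a dose-response matrix of test compound with paclitaxel, and viability was read by CellTiter-Glo. Signals were normalized to the median of DMSO wells on each plate. Bliss synergy scores were estimated across all dose combinations with default baseline correction. The value is the score with highest magnitude across combinations (max synergy).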

OVISE cells = experiment: Viability of OVISE cells with and without SLC26A2 knockout; assay type: cell-based, human; settings: CRISPR/Cas9 SLC26A2 knockout
Outline: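 OVISE cells were grown in RPMI with 10% FBS and used with or without CRISPR/Cas9 SLC26A2 knockout; GFP sgRNA served as the non-targeting control. Indel frequency at the cut sites was checked by NGS. Cells were seeded at 2000 cells/well and dosed the next day. CellTiter-Glo viability was normalized to vehicle and reported as the mean of three independently treated wells with SD.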

PDE3A-SLFN12 = settings: cited from earlier work
SF295 glioma cell line = experiment: Viability of SF295 cells with and without MTF1 knockout; assay type: cell-based, human; settings: for change of drug sensitivity after MTF1 knockout: SF295 cells, CRISPR/Cas9 MTF1 knockout vs control
Outline: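 SF295 glioma cells: wild-type, Cas9 with GFP sgRNA, or Cas9 with MTF1 sgRNAs. Knockout was confirmed by NGS indel assay and loss of MTF1 target gene expression by RNA-seq. Cells were seeded at 2000 cells/well and dosed the next day. CellTiter-Glo viability was normalized to vehicle and reported as the mean of 3 independently treated wells with SD.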

[2] = test system: ABCB1-expressing cancer cells; experiment: Viability of ABCB1-expressing cancer cells; assay type: cell-based, human; settings: compared with tepoxalin
[3] = test system: LS1034 colon cancer cell lines with and without ABCB1 knockout
[4] = test system: Kuramochi ovarian cancer cell line; experiment: Viability of Kuramochi wild type and ABCB1-overexpressing cells; assay type: cell-based, human; settings: low-expressing, tepoxalin-insensitive cell line (Kuramochi), 8 days
Outline: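 Kuramochi ovarian cancer cells, wild-type or ABCB1-overexpressing, were grown in RPMI with 10% FBS and seeded at 2000 cells/well. Compound was added the next day and cells were treated for 8 days. Viability was read by CellTiter-Glo luminescence, normalized to vehicle, and reported as the mean of 3 independently treated wells with SD.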

ABCB1 = ABCB1 (Homo sapiens, UniProt P08183); experiment: ABCB1 activity assays; assay type: cell-based; settings: MDR1-MDCK cells; calcein AM and loperamide transport assays
Outline: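 Calcein AM efflux assay: MDR1-MDCK (MDCKII) cells incubated with test compound and calcein AM; fluorescence read-out expressed as percent ABCB1 inhibition, mean of 3 replicates. Transport assay: loperamide added to the apical side of an MDR1-MDCK monolayer and basolateral transport quantified over 60 minutes, with test compound or verapamil positive control.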

[5] = test system: LS1034 colorectal cancer cells; experiment: Cellular viability assay; assay type: cell-based; settings: Homo sapiens, LS-1034
Outline: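 LS1034 cells were grown in RPMI with 10% heat-inactivated FBS and 1% penicillin-streptomycin, and tested mycoplasma-negative. They were seeded at 2000 cells/well and digitally dispensed with compound the next day. Exposure was 5 days. CellTiter-Glo luminescence was read, replicate wells were averaged and normalized to vehicle, and dose curves were fitted.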

Sequence of ABCB1 (P08183 whole entry): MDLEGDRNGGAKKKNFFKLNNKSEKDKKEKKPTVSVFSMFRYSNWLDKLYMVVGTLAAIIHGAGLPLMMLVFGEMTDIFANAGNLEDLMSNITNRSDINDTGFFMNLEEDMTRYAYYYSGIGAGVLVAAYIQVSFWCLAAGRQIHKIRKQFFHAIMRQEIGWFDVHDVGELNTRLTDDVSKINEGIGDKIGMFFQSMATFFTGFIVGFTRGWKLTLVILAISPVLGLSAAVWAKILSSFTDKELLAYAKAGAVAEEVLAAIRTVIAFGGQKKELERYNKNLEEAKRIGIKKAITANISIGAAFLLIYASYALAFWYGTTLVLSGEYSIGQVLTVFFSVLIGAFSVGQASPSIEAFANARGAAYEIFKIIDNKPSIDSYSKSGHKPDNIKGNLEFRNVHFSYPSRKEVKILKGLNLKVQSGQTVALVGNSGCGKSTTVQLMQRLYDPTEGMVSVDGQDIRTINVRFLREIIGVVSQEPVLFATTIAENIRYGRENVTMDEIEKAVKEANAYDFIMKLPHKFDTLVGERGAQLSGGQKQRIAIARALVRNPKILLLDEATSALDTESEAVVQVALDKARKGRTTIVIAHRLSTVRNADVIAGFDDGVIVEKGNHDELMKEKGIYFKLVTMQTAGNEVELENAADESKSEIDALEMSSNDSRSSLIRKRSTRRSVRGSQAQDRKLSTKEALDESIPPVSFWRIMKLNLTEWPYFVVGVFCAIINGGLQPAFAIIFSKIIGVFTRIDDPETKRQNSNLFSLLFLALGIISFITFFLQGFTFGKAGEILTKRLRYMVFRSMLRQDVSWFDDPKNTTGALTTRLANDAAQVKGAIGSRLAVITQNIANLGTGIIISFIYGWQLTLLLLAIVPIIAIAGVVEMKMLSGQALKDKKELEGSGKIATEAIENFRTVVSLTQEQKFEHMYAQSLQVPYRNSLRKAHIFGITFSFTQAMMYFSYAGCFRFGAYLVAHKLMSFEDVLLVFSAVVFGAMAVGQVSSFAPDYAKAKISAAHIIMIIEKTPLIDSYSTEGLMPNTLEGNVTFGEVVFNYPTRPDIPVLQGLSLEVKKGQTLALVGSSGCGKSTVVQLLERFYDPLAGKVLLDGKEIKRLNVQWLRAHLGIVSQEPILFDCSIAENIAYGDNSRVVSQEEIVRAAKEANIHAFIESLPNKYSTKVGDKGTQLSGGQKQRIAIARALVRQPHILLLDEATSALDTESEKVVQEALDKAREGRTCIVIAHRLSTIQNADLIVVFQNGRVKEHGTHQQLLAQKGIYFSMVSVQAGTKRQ

Molecule: O[C@@H](COc1cccc2ncccc12)CN1CCN([C@@H]2c3ccccc3[C@@H]3[C@H](c4ccccc42)C3(F)F)CC1 [zosuquidar]
Bliss synergy in combination with tepoxalin (LS1034 cells): strong antagonism

Molecule: COc1cc2c(cc1OC)CN(CCc1ccc(NC(=O)c3cccc4c(=O)c5cccc(OC)c5[nH]c34)cc1)CC2 [elacridar]
maximum synergy score in combination with paclitaxel [1]: strongly synergistic

Molecule: bis(ethylmaltolato)oxovanadium(IV) [BEOV]
sensitivity of cells after SLC26A2 knockout (OVISE cells): resistant

Molecule: Cc1occc(=O)c1[O-].Cc1occc(=O)c1[O-].[O]=[V+2] [BMOV, bis(maltolato)oxovanadium(IV)]
sensitivity of cells after SLC26A2 knockout (OVISE cells): resistant

Molecule: COc1cc2c(cc1OC)CN(CCc1ccc(NC(=O)c3cc(OC)c(OC)cc3NC(=O)c3cnc4ccccc4c3)cc1)CC2 [tariquidar]
maximum synergy score in combination with paclitaxel [1]: strongly synergistic

Molecule: COc1cc2c(cc1OC)-c1c/c(=N\c3c(C)cc(C)cc3C)n(C)c(=O)n1CC2 [trequinsin]
induction of PDE3A-SLFN12 interaction (PDE3A-SLFN12): does not induce PDE3A-SLFN12 interaction

Molecule: CCN(CC)C(=S)SSC(=S)N(CC)CC [disulfiram]
effect of copper chelator tetrathiomolybdate (TTM) on the increased sensitivity (SF295 glioma cell line; SF295 MTF1 knockout cells, co-treatment with 1 μM TTM): completely reversed | change of drug sensitivity after MTF1 knockout (SF295 glioma cell line): increased sensitivity

cell permeability [3]: not cell-permeable
Molecule: COc1ccc(-n2nc(CCC(=O)O)cc2-c2ccc(Cl)cc2)cc1 [RWJ20142, 3-(5-(4-chlorophenyl)-1-(4-methoxyphenyl)-1H-pyrazol-3-yl)propanoic acid]
inhibition of ABCB1-expressing cancer cells [2]: no inhibition

ABCB1 inhibition (ABCB1): inhibit ABCB1 at high concentrations | IC50 [5]: 3.8 µM
Molecule: COc1ccc(-n2nc(CCC(=O)N(C)O)cc2-c2ccc(Cl)cc2)cc1 [tepoxalin]
change of drug sensitivity after ABCB1 overexpression [4]: increased drug sensitivity

Molecule: CC(C)C[C@H](NC(=O)[C@H](Cc1ccccc1)NC(=O)c1cnccn1)B(O)O [bortezomib]
change of drug sensitivity after MTF1 knockout (SF295 glioma cell line): did not alter sensitivity

Source: publication PMC7328899 (Nature cancer, 2020)
